# Published values gathered from unrelated publications.
# Lines come from different studies, so protocols differ.
# Target: PAS domain-containing serine/threonine-protein kinase (PASK, Homo sapiens, UniProt Q96RG2)
SMILES,test,conditions,measurement,result
O=C(Nc1cnn(-c2csc(C(=O)NC3COC3)c2)c1)Nc1ccccc1Cl,"enzyme activity, inhibitor",5 µM,remaining activity,96.3%
CC(C)(C)c1nc(-c2cccc(NS(=O)(=O)c3c(F)cccc3F)c2F)c(-c2ccnc(N)n2)s1,"enzyme activity, inhibitor, radiometric",1 µM,remaining activity,98%
CCN(CC)CCNC(=O)c1c(C)[nH]c(/C=C2\C(=O)Nc3ccc(F)cc32)c1C,"enzyme activity, inhibitor",10 µM,inhibition,19%
O=C1NC(=O)c2cc(Nc3ccc(F)cc3)c(Nc3ccc(F)cc3)cc21,cell-free assay,0.5 µM,remaining signal,91.3%
CCCS(=O)(=O)Nc1ccc(F)c(C(=O)c2c[nH]c3ncc(-c4ccc(Cl)cc4)cc23)c1F,"enzyme activity, inhibitor",1 µM,inhibition,< 10%
O=C1Nc2ccc(Cl)cc2C1=Cc1cc(Cl)c(O)c(Cl)c1,cell-free assay,0.5 µM,remaining signal,70%
O=C(Nc1cnn(-c2csc(C(=O)NC3COC3)c2)c1)Nc1c(F)cccc1Cl,"enzyme activity, inhibitor",5 µM,remaining activity,99.7%
CCN(CC)c1ccc(C2=NNC(=O)CC2C)cc1[N+](=O)[O-] (stereo not shown),"enzyme activity, inhibitor",10 µM,remaining activity,98%
COc1cc2ncnc(Nc3ccc(Oc4ccccc4)cc3C)c2cc1OC,"enzyme activity, inhibitor",1 µM,inhibition,-2%
CNC(=O)c1cc(Oc2ccc(NC(=O)Nc3ccc(Cl)c(C(F)(F)F)c3)cc2)ccn1,"enzyme activity, inhibitor",10 µM,inhibition,-9%
Cc1ccc(NC(=O)c2ccc(C)c(C(F)(F)F)c2)cc1C#Cc1nn(C2CCC(O)CC2)c2ncnc(N)c12 (stereo not shown),cell-free assay,10 µM,remaining signal,113%
Cc1ccc(Nc2nccc(N(C)c3ccc4c(C)n(C)nc4c3)n2)cc1S(N)(=O)=O,"enzyme activity, inhibitor",0.3 µM,inhibition,-1%
CN1CC(Oc2cnc(C#N)cc2-c2ccn3nc(NC(=O)C4CC4)cc3c2)C1,"enzyme activity, inhibitor",1 µM,inhibition,-16%
